Drawing on ChEMBL document CHEMBL1821578, “Bioactive A-type proanthocyanidins from Cinnamomum cassia” (J Nat Prod, 2011), this text covers inhibition for four molecules.

The inhibition is the drop in the measured response relative to a control, in per cent.

Assay [1] deals with T1, Prostaglandin G/H synthase 2 (Homo sapiens) (UniProt P35354).
T1 sequence (whole entry): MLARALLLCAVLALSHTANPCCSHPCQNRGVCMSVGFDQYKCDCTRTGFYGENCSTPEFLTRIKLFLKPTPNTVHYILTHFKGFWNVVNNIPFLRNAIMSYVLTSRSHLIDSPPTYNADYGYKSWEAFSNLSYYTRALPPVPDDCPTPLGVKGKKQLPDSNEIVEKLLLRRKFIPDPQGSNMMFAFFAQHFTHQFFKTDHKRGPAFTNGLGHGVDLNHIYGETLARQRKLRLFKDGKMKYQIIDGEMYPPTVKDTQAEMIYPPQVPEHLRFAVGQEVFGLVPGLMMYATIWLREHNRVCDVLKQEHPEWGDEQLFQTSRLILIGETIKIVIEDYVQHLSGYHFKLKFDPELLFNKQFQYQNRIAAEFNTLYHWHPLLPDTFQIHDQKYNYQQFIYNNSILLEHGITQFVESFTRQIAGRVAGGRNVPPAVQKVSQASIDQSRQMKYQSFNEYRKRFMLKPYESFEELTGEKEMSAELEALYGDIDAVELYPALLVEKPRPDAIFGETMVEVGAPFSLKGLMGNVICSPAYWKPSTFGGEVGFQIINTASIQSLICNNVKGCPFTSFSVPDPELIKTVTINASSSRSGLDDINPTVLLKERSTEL
The experiment in a line: Inhibition of human recombinant COX2 expressed in Sf9 cells at 10 ug/mL. In outline:
(§1)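 Enzyme: human recombinant COX-2 produced in Sf9 cells, assayed by a previously published procedure. Each compound was run in triplicate at three log-spaced levels (10, 100 and 1000 μg/mL). Inhibition of enzyme activity is the read-out.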

Assay [2] concerns the target T1, Prostaglandin G/H synthase 2 (Homo sapiens). The experiment in a line: Inhibition of human recombinant COX2 expressed in Sf9 cells at 100 ug/mL. The procedure, abridged:
as §1

Assay [3] shares this target. The experiment in a line: Inhibition of human recombinant COX2 expressed in Sf9 cells at 1000 ug/mL. The procedure, abridged: as §1

As to `Oc1cc(O)c2c(c1)O[C@@]1(c3ccc(O)c(O)c3)Oc3cc(O)c4c(c3[C@@H]2[C@H]1O)O[C@H](c1ccc(O)c(O)c1)[C@H](O)[C@H]4c1c(O)cc(O)c2c1O[C@H](c1ccc(O)c(O)c1)[C@@H](O)C2` (mixture of isomers), the inhibition in assay [1] was determined as 2%; in assay [2], 44%; in assay [3], 95%.

For `Oc1cc(O)c2c(c1)O[C@@]1(c3ccc(O)c(O)c3)Oc3cc(O)c4c(c3[C@@H]2[C@H]1O)O[C@H](c1ccc(O)c(O)c1)[C@H](O)[C@H]4c1c(O)cc(O)c2c1O[C@H](c1ccc(O)c(O)c1)[C@H](O)C2` (mixture of isomers), the inhibition in assay [1] worked out at 19%; in assay [2], 27%; in assay [3], 86%.

Take `Oc1cc(O)c2c(c1)O[C@H](c1ccc(O)c(O)c1)[C@H](O)[C@H]2c1c(O)c2c(c3c1O[C@]1(c4ccc(O)c(O)c4)Oc4cc(O)cc(O)c4[C@H]3[C@H]1O)O[C@H](c1ccc(O)c(O)c1)[C@H](O)[C@H]2c1c(O)cc(O)c2c1O[C@H](c1ccc(O)c(O)c1)[C@H](O)C2` (mixture of isomers): the inhibition in assay [1] was found to be 14%; in assay [2] it was 86%; in assay [3], 94%.

Turning to `Oc1cc(O)c2c(c1)O[C@H](c1ccc(O)c(O)c1)[C@H](O)[C@H]2c1c(O)c2c(c3c1O[C@]1(c4ccc(O)c(O)c4)Oc4cc(O)cc(O)c4[C@H]3[C@H]1O)O[C@H](c1ccc(O)c(O)c1)[C@H](O)[C@H]2c1c(O)cc(O)c2c1O[C@H](c1ccc(O)c(O)c1)[C@@H](O)C2` (mixture of isomers), the figures for the inhibition in assay [1], in assay [2] and in assay [3] were 38%, 52% and 97%, respectively.
